# Rows were chosen to be rich in hits. Some 3% of all compounds tested hit in one or more screens of this group.
# S1P3 agonist = activates the human S1P3 receptor; S1P3 NFAT-BLA reporter cells, agonism, FRET ratio; relative to 1 µM S1P, basal subtracted; 60,000 compounds, 0.1% hits; Q99500; activation, % at 4.5 µM;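 active = activation above the screen-wide mean plus 3 SD, cut at about 4.5% in these data, passing the limit was not always enough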
#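 Material: Human S1P3 NFAT-BLA reporter CHO cells | Incubation: Overnight plating, 4 h compound 37 °C, 2 h substrate RT | Signal: FRET β-lactamase substrate fluorescence, excitation 405 nm, 460/535 nm emission ratio, background-subtracted | Compound: 4.5 µM final, single dose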
# HTR1E antagonist = 5-HT1E (human) receptor antagonism. inhibition, % at 6 µM. CHO 5-HT1E Ga15 NFAT-bla reporter, FRET, antagonist. AID 571. 65,000 compounds, 0.99% hits. P28566;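 active = inhibition above a set limit, the mean inhibition across every tested compound plus 3 SD, cut at about 29% in these data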;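 also: signal is the 460 over 535 nm emission ratio of beta-lactamase substrate; 0% = agonist plus DMSO wells and 100% = wells without agonist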
# S1P1 ag pot = S1P1 (human) agonism or agonism potentiation; P21453; S1P1 CRE-bla cells, forskolin, beta-lactamase FRET, potentiator mode; S1P1 agonist co-added at EC20, 2 nM; 100% = saturating reference agonist, 0% = basal; activation, % at 9.5 µM; 56,000 compounds, 0.57% hits;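 active = activation above a cutoff set at the mean activation of all tested compounds plus 3 SD, cut at about 54% in these data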;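 also: forskolin at 4 µM as EC80 and the EC20 agonist is SEW2871; 100% = SEW2871 at its EC100 plus forskolin at EC80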
# Target sequence (P21453 whole entry, looked up): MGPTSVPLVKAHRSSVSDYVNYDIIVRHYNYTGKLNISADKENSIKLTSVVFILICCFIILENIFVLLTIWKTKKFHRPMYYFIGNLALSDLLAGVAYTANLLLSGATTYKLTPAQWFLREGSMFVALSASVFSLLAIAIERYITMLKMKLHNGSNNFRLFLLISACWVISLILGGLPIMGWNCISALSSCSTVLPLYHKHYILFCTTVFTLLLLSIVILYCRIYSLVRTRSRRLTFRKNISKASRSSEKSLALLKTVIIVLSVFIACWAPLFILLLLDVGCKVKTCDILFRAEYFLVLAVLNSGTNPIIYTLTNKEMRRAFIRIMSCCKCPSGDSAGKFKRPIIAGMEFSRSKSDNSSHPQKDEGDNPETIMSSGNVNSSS
# 5HT1a antag = blocks the human serotonin 5-HT1a receptor | P08908 | CHO 5-HT1a Ga15 NFAT-bla reporter, antagonist mode | inhibition, % at 10 µM | 62,000 compounds, 0.68% hits | AID 612;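 active = inhibition above the mean of all tested compounds plus 3 SD, cut at about 43% in these data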;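 also: receptor stimulated by 5-CT agonist at 100 nM near EC80; beta-lactamase reporter measured by ratiometric fluorescence of a cleavable substrate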
# HTR1A agonist = 5-HT1a (human) receptor agonism. P08908. CHO 5-HT1a Ga15 NFAT-bla reporter, FRET ratio; 0% basal, 100% maximal reference agonist. activation, % at 10 µM. 65,000 compounds, 0.56% hits. AID 567;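 active = activation above the screen-wide mean activation plus 3 SD, cut at about 19% in these data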;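 also: 0% = DMSO wells and 100% = 5-CT at EC100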
# HTR1E agonist = agonists of human 5-HT1E serotonin receptor | 65,000 compounds, 0.69% hits | activation, % at 6 µM | CHO 5-HT1E Ga15 NFAT-bla reporter, FRET; 0% DMSO wells, 100% control agonist wells;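 active = activation above a set limit, the screen-wide mean activation plus 3 SD, cut at about 8.5% in these data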;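 also: 100% = positive control agonist at 1 µM giving full maximal response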
# An asterisk follows results filed as active; / = no result given.
SMILES,S1P3 agonist,HTR1E antagonist,S1P1 ag pot,5HT1a antag,HTR1A agonist,HTR1E agonist
CC(Oc1ccccc1Br)C(=O)N1CCc2ccccc21 (centres undefined),9.9*,4,87*,19,-3,-1
COc1ccc(S(=O)(=O)n2nc(OC(=O)c3ccccc3Br)cc2N)cc1,0,-2,40,18,-3,-1
O=C(Cn1c(NCCCO)nc2ccccc21)c1ccco1,-1,13,3,2,2,-1
CCOC(=O)C1=C(Cn2cnc3ccccc32)NC(=O)NC1c1cc(C)ccc1C (centres undefined),0,1,-102,-6,8,2
CC(=O)OCC1OC(c2ccccc2)C(OC(C)=O)C(OC(C)=O)C1OC(C)=O (centres undefined),-1,9,-18,-3,-4,1
O=C(c1noc2c1CCCC2)N1CCN(c2ccc(F)cc2)CC1,-1,-2,11,-8,0,1
CCOc1cc(C2c3c(oc4cc(C)c(Cl)cc4c3=O)C(=O)N2Cc2ccco2)ccc1O (centres undefined),0,-8,-8,-3,1,9.8*
O=C(NCCc1c[nH]c2ccccc12)c1c(Cl)nc2sccn12,/,33*,/,-9,19,-2
C=CCn1c(N)c(C(=O)Nc2ccccc2)c2nc3ccccc3nc21,4,1,-60,/,27*,6
Cc1cccc(NC(=O)Nc2cccc(C#N)c2)n1,-1,-6,-31,27,0,0
O=C(Nc1cccc2cccnc12)c1cccnc1,0,3,/,4,39*,-2
COC(=O)c1ccc2c(=O)n(Cc3ccc4c(c3)OCO4)c(SCC(=O)N3CCCC3)nc2c1,/,12,/,5,96*,-5
CC1=CCC2C(=O)N(c3ccc(Br)cc3C)C(=O)C2C1 (centres undefined),-1,-7,-15,1,0,0
Cc1ccc(/C(O)=C2/C(=O)C(=O)N(CCN3CCOCC3)C2c2ccccn2)cc1 (centres undefined),0,-7,9,0,-2,0
COc1cc2c(cc1OC)-c1cc(NC3CC3)nc(=O)n1CC2,-1,20,-28,9,0,1
CC(C)n1c2ccccc2c2nc3ccccc3nc21,0,32*,-38,6,5,0
COc1ccc(-c2nc3c(Br)c(N)c(Br)cc3o2)cc1,-3,-2,43,/,-2,1
CCOC(=O)c1[nH]c(C)c(CCC(=O)OC)c1C,-1,8,-22,-7,-2,0
Nc1nc2ccccc2nc1N,-2,-6,-20,3,-2,0
COc1ccc(C(=O)Nc2cccc(C(=O)N3CCCC3)c2)cc1,0,5,7,-4,2,0
COc1ccc2[nH]c(C)c(CCN3C(=O)OC(C)(C)C3(C)O)c2c1 (centres undefined),0,1,-8,-1,-1,0
Cc1cccc(N2CCN(C(=O)COc3cc(=O)n(C)c4ccccc34)CC2C)c1 (centres undefined),-1,-11,-28,-3,-4,0
CCCSc1ccc2nc(NC(=O)OC)[nH]c2c1,-5,42*,-3,/,-5,-1
Cn1c(Cn2c(=O)sc3ccccc32)nnc1SCC(=O)Nc1cccc(F)c1,0,-16,5,0,0,0
Cc1oc(-c2ccc(Cl)cc2)nc1CN1CCCC(C(=O)NCCCN2CCOCC2)C1 (centres undefined),-1,-3,-11,0,-4,23*
SMILES,S1P3 agonist,HTR1E antagonist,S1P1 ag pot,5HT1a antag,HTR1A agonist,HTR1E agonist
CC(C)Nc1nc(-c2ccccc2)nc(-n2ccnc2)n1,-1,30*,2,36,-2,8
O=C(Nc1ccc(N2CCCCC2)c(Cl)c1)c1ncn[nH]1,0,-5,127*,-60,-5,1
COc1ccccc1Oc1ccc2c(c1)C(=O)N(c1cccc(O)c1)C2=O,-2,2,94*,13,-1,1
N=c1c(C(=O)NCc2ccco2)cc2c(=O)n3ccccc3nc2n1CCc1ccccc1,1,-20,-111,3,10,4
CC(=O)NCc1cn2c(C)csc2n1,0,-19,-6,-9,1,0
Cc1nc2ccccc2c(=O)n1/N=C/c1cn(-c2ccccc2)nc1-c1cccs1,1,2,-21,0,1,-1
CCN(CC)S(=O)(=O)c1ccc(/C(O)=C(\C#N)c2nc3ccccc3n2C)cc1,0,39*,11,-23,15,0
CC1CCN(C(=O)CN2C(=O)C(C)(C)Oc3ccc(C(=O)NC4CCCC4)cc32)CC1,-1,3,-9,0,-2,0
COc1cc(C2=NOC(C(=O)NCc3ccc(F)cc3)C2)cc(OC)c1OC (centres undefined),0,70*,-15,56*,-2,0
Cc1cc(C(=O)CSc2nc(N)cc(N)n2)c(C)n1CCc1ccc(F)cc1,0,4,31,-10,3,0
Cc1sc2ncnc(SCC(=O)c3cccs3)c2c1C,-1,3,34,2,-2,0
CCc1nnc(NC(=O)CSc2nnc(CNc3ccc(Cl)cc3)o2)s1,-1,5,1,2,-3,0
COc1ccc(C2(O)CCN(Cc3nnnn3Cc3ccc(C)cc3)CC2)cc1,-1,11,2,11,-1,-1
COCCN1Cc2cccc(C(=O)NCc3ccccn3)c2C1=O,-1,0,-14,-2,-2,0
CCOC(=O)C1=C(C)NC(=O)NC1c1ccc(OCC(=O)Nc2ccccc2)c(OC)c1 (centres undefined),-1,-1,16,14,1,89*
COc1ccc(C2CC(c3c(O)cc(C)oc3=O)=NCCS2)c(OC)c1 (centres undefined),-2,65*,43,39,-4,-1
Nc1nnc(-c2ccccc2)c(-c2ccccc2)n1,0,5,-46,-10,-1,1
Cc1ccc(-c2csc3ncnc(Sc4nnc(CN5CCCCCC5=O)o4)c23)cc1,-2,48*,93*,76*,-3,0
Cc1ccc(-c2nnn(CC(=O)N(Cc3cccs3)C(C(=O)NC3CCCC3)c3ccco3)n2)o1 (centres undefined),-1,17,25,17,2,1
COCCCn1c(SCC(=O)NC2CCCC2)nnc1-c1ccco1,-1,2,0,3,-3,0
Cc1ccc(S(=O)(=O)N2CCC(C(=O)N[C@@H](C)C(=O)NCC3CCCO3)CC2)cc1 (some centres undefined),/,-7,/,0,-1,-1
Cn1c(Cn2c(=O)sc3ccccc32)nnc1SCC(=O)NCc1ccc(F)cc1,0,-24,-6,-11,40*,0
